Series [1] addresses Voltage-gated inwardly rectifying potassium channel KCNH2 (Homo sapiens, UniProt Q12809). Description: Displacement of [3H] dofetilide from human ERG channel expressed in HEK293 cells. It counts as cell-based.
A further series addresses T1, Cathepsin K (Homo sapiens, UniProt P43235).
T1 sequence (P43235 whole entry): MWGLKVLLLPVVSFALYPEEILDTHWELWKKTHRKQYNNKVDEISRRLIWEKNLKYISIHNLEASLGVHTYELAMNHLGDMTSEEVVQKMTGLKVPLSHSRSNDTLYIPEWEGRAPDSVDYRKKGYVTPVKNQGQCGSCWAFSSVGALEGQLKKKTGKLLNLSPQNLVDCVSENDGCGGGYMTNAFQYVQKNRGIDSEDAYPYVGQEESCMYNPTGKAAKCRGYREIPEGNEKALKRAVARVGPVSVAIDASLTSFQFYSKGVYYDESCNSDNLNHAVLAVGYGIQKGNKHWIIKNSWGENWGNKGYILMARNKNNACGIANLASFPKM
Description: Inhibition of human recombinant cathepsin K using Z-Phe-Arg-MCA substrate by fluorimetric assay.

Series [2] is described as follows: Half life in plasma. In kind it is ADME, cell-free.
The next series concerns Osteoclast. Description: Inhibition of bone resorption in rabbit osteoclasts. It counts as functional, cell-based. The following applies: Oryctolagus cuniculus.
Another series addresses Cytochrome P450 3A4 (Homo sapiens, UniProt P08684). Description: Inhibition of CYP3A4. In kind it is ADME.
The next series deals with Cytochrome P450 2C19 (Homo sapiens, UniProt P33261). Description: Inhibition of CYP2C19. In kind it is ADME.
For a further series, the target named is Procathepsin L (Homo sapiens, UniProt P07711). Description: Inhibition of human recombinant cathepsin L.
For the next series, the target named is Cathepsin B (Homo sapiens, UniProt P07858). Description: Inhibition of human recombinant cathepsin B.
Another series has as its target Cathepsin S (Homo sapiens, UniProt P25774). Description: Inhibition of human recombinant cathepsin S.
The target in another series is T2, Cytochrome P450 1A2 (Homo sapiens, UniProt P05177).
T2 sequence (P05177 whole entry): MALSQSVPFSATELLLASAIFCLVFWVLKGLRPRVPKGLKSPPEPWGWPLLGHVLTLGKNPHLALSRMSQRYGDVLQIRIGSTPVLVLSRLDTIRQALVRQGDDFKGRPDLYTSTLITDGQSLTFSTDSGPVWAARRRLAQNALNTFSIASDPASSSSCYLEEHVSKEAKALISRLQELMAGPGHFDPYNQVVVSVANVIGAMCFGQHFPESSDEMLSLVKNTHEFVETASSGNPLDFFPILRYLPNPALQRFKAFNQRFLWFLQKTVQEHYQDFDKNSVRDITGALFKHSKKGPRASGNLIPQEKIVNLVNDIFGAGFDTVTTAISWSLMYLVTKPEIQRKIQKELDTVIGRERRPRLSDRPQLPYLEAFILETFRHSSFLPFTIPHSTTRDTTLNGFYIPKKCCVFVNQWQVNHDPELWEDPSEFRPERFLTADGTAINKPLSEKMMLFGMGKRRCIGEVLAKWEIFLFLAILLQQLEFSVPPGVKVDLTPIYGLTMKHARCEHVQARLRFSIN
Description: Inhibition of CYP1A2. It counts as ADME.

Series [3] is described as follows: Solubility in pH 7.4 PBS solution. In kind it is physicochemical.
The next series deals with Cytochrome P450 2C9 (Homo sapiens, UniProt P11712). Description: Inhibition of CYP2C9. In kind it is ADME.
Series [4] can be described thus: Oral bioavailability in Wistar rat at 10 mg/kg. In kind it is ADME, organism-based. The following applies: in vivo. The gist of the method:
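Wistar rats were dosed iv at 2 mg/kg and po at 10 mg/kg. Oral bioavailability (F, %) was derived from the two routes.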

A short description of series [5]: Oral bioavailability in Beagle dog at 1.96 mg/kg. The following applies: in vivo.
The nature of series [6]: Oral bioavailability in cynomolgus monkey at 4.63 mg/kg. The following applies: in vivo.

In brackets after ≈: the same amount, converted by molar mass. Bounds are passed on as bounds.

Voltage-gated inwardly rectifying potassium channel KCNH2, sequence (Q12809 whole entry): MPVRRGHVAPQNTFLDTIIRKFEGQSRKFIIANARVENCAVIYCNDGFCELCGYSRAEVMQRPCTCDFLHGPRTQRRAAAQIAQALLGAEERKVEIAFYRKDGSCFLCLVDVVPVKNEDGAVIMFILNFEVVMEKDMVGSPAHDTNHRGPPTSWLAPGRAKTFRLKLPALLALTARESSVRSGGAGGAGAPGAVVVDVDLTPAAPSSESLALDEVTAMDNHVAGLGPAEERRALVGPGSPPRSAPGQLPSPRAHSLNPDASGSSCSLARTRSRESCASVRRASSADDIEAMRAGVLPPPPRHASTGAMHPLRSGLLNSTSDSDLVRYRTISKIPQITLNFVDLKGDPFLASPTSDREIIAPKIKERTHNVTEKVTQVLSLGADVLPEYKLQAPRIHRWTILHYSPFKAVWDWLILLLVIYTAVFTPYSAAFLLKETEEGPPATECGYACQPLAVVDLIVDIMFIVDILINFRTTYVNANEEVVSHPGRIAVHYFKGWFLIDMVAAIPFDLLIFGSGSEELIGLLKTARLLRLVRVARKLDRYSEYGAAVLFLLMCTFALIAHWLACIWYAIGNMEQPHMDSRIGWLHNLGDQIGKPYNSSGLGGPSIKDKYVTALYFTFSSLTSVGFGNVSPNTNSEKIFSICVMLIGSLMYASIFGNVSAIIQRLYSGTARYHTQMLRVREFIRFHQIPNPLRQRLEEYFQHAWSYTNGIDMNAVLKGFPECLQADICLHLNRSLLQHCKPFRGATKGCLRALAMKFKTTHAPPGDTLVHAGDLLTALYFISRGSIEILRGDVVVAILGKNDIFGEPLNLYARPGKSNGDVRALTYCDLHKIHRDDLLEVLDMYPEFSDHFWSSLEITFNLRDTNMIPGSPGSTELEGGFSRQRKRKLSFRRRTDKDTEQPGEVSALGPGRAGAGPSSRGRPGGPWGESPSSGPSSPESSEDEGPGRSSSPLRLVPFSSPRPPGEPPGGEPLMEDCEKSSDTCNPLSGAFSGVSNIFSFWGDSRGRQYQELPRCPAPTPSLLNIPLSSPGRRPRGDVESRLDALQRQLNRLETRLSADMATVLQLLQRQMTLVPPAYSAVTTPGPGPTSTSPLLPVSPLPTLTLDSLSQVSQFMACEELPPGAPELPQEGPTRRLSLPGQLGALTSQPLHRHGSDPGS
Cathepsin S, sequence (P25774 whole entry): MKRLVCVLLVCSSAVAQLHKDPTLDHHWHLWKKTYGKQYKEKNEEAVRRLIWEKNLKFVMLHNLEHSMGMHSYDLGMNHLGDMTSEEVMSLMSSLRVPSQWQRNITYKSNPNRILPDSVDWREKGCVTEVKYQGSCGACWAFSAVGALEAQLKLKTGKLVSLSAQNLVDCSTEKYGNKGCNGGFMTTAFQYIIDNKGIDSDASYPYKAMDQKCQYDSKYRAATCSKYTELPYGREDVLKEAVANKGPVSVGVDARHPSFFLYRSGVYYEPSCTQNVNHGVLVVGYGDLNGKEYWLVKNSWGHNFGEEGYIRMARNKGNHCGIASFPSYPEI
Cytochrome P450 2C9, sequence (P11712 whole entry): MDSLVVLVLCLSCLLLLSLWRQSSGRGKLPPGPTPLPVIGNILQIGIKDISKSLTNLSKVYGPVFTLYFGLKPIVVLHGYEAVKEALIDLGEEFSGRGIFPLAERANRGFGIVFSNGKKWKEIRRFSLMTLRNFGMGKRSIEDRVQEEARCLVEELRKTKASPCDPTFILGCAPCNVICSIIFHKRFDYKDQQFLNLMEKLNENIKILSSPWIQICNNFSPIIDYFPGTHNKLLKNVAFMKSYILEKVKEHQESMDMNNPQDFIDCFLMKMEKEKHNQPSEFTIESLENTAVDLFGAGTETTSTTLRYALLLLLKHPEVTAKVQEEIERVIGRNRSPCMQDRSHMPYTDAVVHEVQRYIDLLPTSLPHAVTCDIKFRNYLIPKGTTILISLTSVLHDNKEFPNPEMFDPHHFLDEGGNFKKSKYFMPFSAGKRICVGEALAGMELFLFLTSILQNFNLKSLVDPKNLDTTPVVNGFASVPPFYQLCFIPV
Cytochrome P450 3A4, sequence (P08684 whole entry): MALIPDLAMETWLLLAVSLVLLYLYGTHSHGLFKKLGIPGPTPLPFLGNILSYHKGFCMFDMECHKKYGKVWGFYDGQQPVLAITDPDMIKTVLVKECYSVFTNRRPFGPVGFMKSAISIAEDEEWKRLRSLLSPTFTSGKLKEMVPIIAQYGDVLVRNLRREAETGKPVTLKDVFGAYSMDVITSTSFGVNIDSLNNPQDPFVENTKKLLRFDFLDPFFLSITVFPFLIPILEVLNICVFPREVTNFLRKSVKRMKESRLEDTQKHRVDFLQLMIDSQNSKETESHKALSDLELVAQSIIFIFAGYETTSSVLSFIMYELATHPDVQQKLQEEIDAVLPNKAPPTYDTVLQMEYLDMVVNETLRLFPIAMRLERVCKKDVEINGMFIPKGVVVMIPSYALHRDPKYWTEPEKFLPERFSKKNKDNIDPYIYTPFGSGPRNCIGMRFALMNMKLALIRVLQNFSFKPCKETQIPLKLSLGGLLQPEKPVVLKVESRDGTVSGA
Procathepsin L, sequence (P07711 whole entry): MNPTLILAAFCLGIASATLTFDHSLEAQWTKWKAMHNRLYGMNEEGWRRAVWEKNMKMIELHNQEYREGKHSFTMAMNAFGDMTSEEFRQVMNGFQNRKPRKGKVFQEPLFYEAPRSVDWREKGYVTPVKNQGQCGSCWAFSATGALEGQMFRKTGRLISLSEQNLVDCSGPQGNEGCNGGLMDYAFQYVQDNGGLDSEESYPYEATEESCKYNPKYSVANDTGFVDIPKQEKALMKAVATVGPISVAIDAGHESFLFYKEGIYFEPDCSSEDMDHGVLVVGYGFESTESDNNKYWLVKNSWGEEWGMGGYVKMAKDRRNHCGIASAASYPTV
Cytochrome P450 2C19, sequence (P33261 whole entry): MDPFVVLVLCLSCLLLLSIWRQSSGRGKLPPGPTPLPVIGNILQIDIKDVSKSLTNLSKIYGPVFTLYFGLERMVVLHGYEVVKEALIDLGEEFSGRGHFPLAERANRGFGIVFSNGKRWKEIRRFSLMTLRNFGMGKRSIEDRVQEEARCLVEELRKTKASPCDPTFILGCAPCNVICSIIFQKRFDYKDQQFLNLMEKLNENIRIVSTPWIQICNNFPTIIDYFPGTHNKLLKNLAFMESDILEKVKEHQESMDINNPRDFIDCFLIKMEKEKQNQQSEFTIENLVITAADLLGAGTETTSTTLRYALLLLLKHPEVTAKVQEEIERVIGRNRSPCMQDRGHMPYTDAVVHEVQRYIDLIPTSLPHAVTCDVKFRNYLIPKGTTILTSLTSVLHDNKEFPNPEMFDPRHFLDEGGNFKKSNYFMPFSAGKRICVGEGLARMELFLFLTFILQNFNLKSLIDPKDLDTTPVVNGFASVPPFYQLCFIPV

The Ki is the dissociation constant of the complex between target and ligand, obtained from inhibition or displacement. As usually defined, the IC50 is the concentration at which inhibition is half-maximal. On to `N#Cc1nc(CCC(=O)O)cc(-c2cccc(C(F)(F)F)c2)n1`, for which the Ki in [1] was more than 10000 nM. In addition, the IC50 on Cathepsin K came out at 166 nM. The term half-life denotes the time in which the quantity being followed falls by half. `N#Cc1nc(CCCNC2(C(N)=O)CCOCC2)cc(-c2cccc(C(F)(F)F)c2)n1` yielded a half-life in series [2] of more than 2.5 h. Further, the Ki in series [1] is more than 10000 nM. For the same compound, the IC50 on Cathepsin K came out at 5 nM. With `CCCc1cc(-c2cc(C(=O)N(C)Cc3ccccc3)cc(C(F)(F)F)c2)nc(C#N)n1`, the IC50 at Cathepsin K was found to be 9 nM. `N#Cc1nc(CCCNCC(F)(F)F)cc(-c2cccc(C(F)(F)F)c2)n1` displayed a Ki in [1] of 500 nM. The IC50 on Cathepsin K worked out at 30 nM. Regarding `CN1CCN(CCCc2cc(-c3cccc(C(F)(F)F)c3)nc(C#N)n2)CC1`, at Cathepsin K, the IC50 was 10 nM.

`N#Cc1nc(CCCNCc2nnn[nH]2)cc(-c2cccc(C(F)(F)F)c2)n1`: the IC50 with Osteoclast is 1640 nM; on Cathepsin K it was 11 nM. Further, in series [1], the Ki is more than 10000 nM. `N#Cc1nc(CCCN2CCC(O)CC2)cc(-c2cccc(C(F)(F)F)c2)n1` showed a Ki in [1] of 1120 nM. Still for that read-out and setting: next, `N#Cc1nc(CCCNCC(=O)O)cc(-c2cccc(C(F)(F)F)c2)n1`: more than 10000 nM.

In the case of `CCCc1cc(-c2cc(C(F)(F)F)ccc2C(=O)N(C)C)nc(C#N)n1`, at Cathepsin K, the IC50 was determined as 427 nM. For the compound `COCCNCCCc1cc(-c2cccc(C(F)(F)F)c2)nc(C#N)n1`, the affinity in [1], expressed as Ki, was 560 nM. Besides, on Cathepsin K, the IC50 is 10 nM. Compound `N#Cc1nc(CCCN2CCOCC2)cc(-c2cccc(C(F)(F)F)c2)n1` yielded a Ki in series [1] of 320 nM. For the same compound, on Cathepsin K, the IC50 stood at 9 nM.

For the compound `CCCc1cc(-c2cc(C(=O)N(C)C)cc(C(F)(F)F)c2)nc(C#N)n1`, the Ki in series [1] was more than 10000 nM. As for `N#Cc1nc(CCCN2CCOC[C@H]2C(N)=O)cc(-c2cccc(C(F)(F)F)c2)n1`, the half-life in series [2] was more than 2.5 h. Moreover, the Ki in [1] was more than 10000 nM. Further, at Cathepsin K, the IC50 was found to be 13 nM. Turning to `CCC(CC)NC(=O)CCc1cc(-c2cccc(C(F)(F)F)c2)nc(C#N)n1`, the IC50 on Cathepsin K stood at 389 nM. Turning to `CCCc1cc(-c2cc(C(=O)N(C)CCN(C)C)cc(C(F)(F)F)c2)nc(C#N)n1`, the Ki in series [1] stood at 710 nM. `N#Cc1nc(CCCNC2(C(N)=O)CCC2)cc(-c2cccc(C(F)(F)F)c2)n1`: in series [1], the Ki stood at 2510 nM. Still for that read-out and setting: next, `CCCc1cc(-c2cc(C(=O)N(CCN(C)C)Cc3ccccc3)cc(C(F)(F)F)c2)nc(C#N)n1`: 120 nM. The solubility is how much of the substance goes into solution per volume. What is called bioavailability is dose-corrected exposure relative to a reference, in per cent. For `CC(C)(NCCCc1cc(-c2cccc(C(F)(F)F)c2)nc(C#N)n1)C(N)=O`, the IC50 on Cytochrome P450 3A4 is more than 35000 nM; at Cytochrome P450 2C19, more than 35000 nM; on Procathepsin L it was more than 10000 nM; at Cathepsin B it was 2510 nM; on Cathepsin S, 16 nM; at Cytochrome P450 1A2, more than 35000 nM. Moreover, the IC50 against Cytochrome P450 2C9 is more than 35000 nM. The solubility in series [3] was 393 µg/mL (≈ 1000 µM). Moreover, the bioavailability turned out to be 29% in [4], 29% in [5] and 57% in [6].

As to `N#Cc1nc(CCCNC2(C(N)=O)CC2)cc(-c2cccc(C(F)(F)F)c2)n1`, the Ki in series [1] stood at 1580 nM. Compound `N#Cc1nc(CCCNCC(N)=O)cc(-c2cccc(C(F)(F)F)c2)n1` showed a Ki in [1] of 3980 nM.

For the compound `CNCCCc1cc(-c2cccc(C(F)(F)F)c2)nc(C#N)n1`, on Cathepsin K, the IC50 was 6 nM. In the case of `N#Cc1nc(CCCNc2ccccn2)cc(-c2cccc(C(F)(F)F)c2)n1`, at Cathepsin K, the IC50 came out at 3 nM. The compound `N#Cc1nc(CCCN2CCCCC2)cc(-c2cccc(C(F)(F)F)c2)n1` yielded a Ki in [1] of 160 nM. The compound also had a solubility in [3] of 60 µg/mL (≈ 160 µM).

These data come from ChEMBL document CHEMBL1268809, “Optimisation of 2-cyano-pyrimidine inhibitors of cathepsin K: improving selectivity over hERG” (Bioorg Med Chem Lett, 2010).
